Test results reported in ChEMBL document CHEMBL1151981, “Bioactive pyridine-N-oxide disulfides from Allium stipitatum” (J Nat Prod, 2009).
In brackets after ≈: the same amount, converted by molar mass. Activity calls are given as the source filed them. The rule behind the calls is not given here.

Legend:
[1] = test system: Mycobacterium tuberculosis; experiment: Antibacterial activity against Mycobacterium bovis BCG at 0.01 to 5 ug/ml after 14 days by spot-culture growth inhibition assay; type: functional, organism-based; conditions: variant bovis BCG
In short: (§1)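 Mid-exponential cultures (BCG rotated in 7H9/ADC/Tween 80; H37Rv standing in 7H9/OADC/Tween 80) diluted to 10³ cells/mL. 5 µL spotted onto 7H10 agar with 10% OADC containing compound at 0.01, 0.1, 0.5, 1 and 5 µg/mL. Incubated at 37 °C for 14 days. MIC taken as lowest concentration with no growth; no-compound well as growth control.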

[2] = test system: Mycobacterium tuberculosis; experiment: Antibacterial activity against Mycobacterium bovis BCG after 14 days by spot-culture growth inhibition assay; type: functional; conditions: variant bovis BCG, 336 h; in short: as §1

| SMILES | Activity [1] | MIC [2] |
| --- | --- | --- |
| CSCSSc1cccc[n+]1[O-] | Active | 0.1 µg/mL (≈ 0.456 µM) |
| CSSc1cccc[n+]1[O-] | Active | 0.1 µg/mL (≈ 0.577 µM) |
